Assay results collected from several papers.
Sample: plasma

The AUC(0-inf) of `C=C(C)[C@@H]1CC[C@]2(NCCN3CCS(=O)(=O)CC3)CC[C@]3(C)[C@H](CC[C@@H]4[C@@]5(C)CC=C(C6=CC[C@@](COc7ncccc7C#N)(C(=O)O)CC6)C(C)(C)[C@@H]5CC[C@]43C)[C@@H]12` is reported as 28000 ng·h/mL (human; oral; 100 mg; fasted, tablet).
The AUC(0-inf) of `CN(C)CCc1c[nH]c2ccccc12` is reported as 5.87 ng·h/mL (human; intravenous; 9 mg; healthy volunteers, infusion).
`COc1ccc(C[C@@H]2NC(=O)[C@H]([C@@H](C)O)NC(=O)[C@@H]3[C@@H]4CCN3C(=O)[C@@H]3Cc5cn(c6ccc(F)cc56)CCCCCCN(Cc5ccc(cc5)CCNC(=O)[C@]5(C)CCCN5C2=O)C(=O)CCC(=O)N[C@@H](C)C(=O)N[C@H](CNC(=O)CCCCC[N+](C)(C)C)C(=O)N[C@@H](Cc2cccc(c2)CNC(=O)CO4)C(=O)N3)cc1` has an AUC(0-t) of 0.481 µM·h (human; oral; 200 mg; single dose).
`OCc1ncc2n1-c1ccc(Cl)cc1C(c1ccccc1F)=NC2` has an AUC(0-inf) of 9.63 ng·h/mL (human; oral; 2 mg).
With `Cc1ncc2n1-c1ccc(Cl)cc1C(c1ccccc1F)=NC2` the AUC was 117 ng·h/mL (male human; oral; 7.5 mg).
`c1cc([C@H]2CC[C@]3(CC2)OO[C@]2(O3)C3CC4CC(C3)CC2C4)ccc1OCCN1CCOCC1` gave an AUC(0-inf) of 3180 ng·h/mL (human; oral; 200 mg; patients).
The AUC(0-t) of `CC(C)[C@H](N)C(=O)NCCCS(=O)(=O)O` is reported as 11200 ng·h/mL (human; oral; 256.5 mg; multiple doses, twice daily, fasted).
With `N=C(N)NCCC[C@@H](NC(=O)[C@@H](N)Cc1ccccc1)C(=O)N[C@@H](Cc1ccccc1)C(=O)N[C@@H](CCCCN)C(N)=O` the AUC(0-t) was 4620 ng·h/mL (human; subcutaneous; 25 mg; patients).
`CC(=C/C=C/C(C)=C/C(=O)O)/C=C1\CCCc2ccccc21` has an AUC(0-inf) of 827 ng·h/mL (human; oral; 20 mg; single dose, fasted, healthy volunteers).
`C=CCNc1c(O)cc2c(O)c1C[C@@H](C)C[C@H](OC)[C@H](O)[C@@H](C)/C=C(\C)[C@H](OC(N)=O)[C@@H](OC)/C=C\C=C(/C)C(=O)N2` gave an AUC(0-inf) of 11700 ng·h/mL (human; intravenous; 400 mg/m²; patients, infusion).
